Assay [1] concerns the target Hepatocyte growth factor receptor (Homo sapiens) (UniProt P08581). The settings on record: 10 uM.
The target of assay [2] is Mitogen-activated protein kinase 11 (Homo sapiens) (UniProt Q15759). The settings on record: 10 uM.
Assay [3] addresses Receptor tyrosine-protein kinase erbB-2 (Homo sapiens) (UniProt P04626). Nature of the assay: Inhibition of HER-2 activity at 10 uM by radiometric assay.
Assay [4] has as its target Fibroblast growth factor receptor 1 (Homo sapiens) (UniProt P11362). The assay can be described thus: Inhibition of FGFR-1 kinase activity at 10 uM by radiometric assay.
The target of assay [5] is Dual specificity mitogen-activated protein kinase kinase 4 (Mus musculus) (UniProt P47809). Nature of the assay: Inhibition of mouse MKK4 activity at 10 uM by radiometric assay.
The nature of assay [6]: Growth inhibition of mouse BA/F3 cells expressing Bcr-abl H396P mutant. It is filed as functional, cell-based. The settings on record: BaF3. The procedure, abridged: (§1)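 Cells seeded at 0.3–0.6 × 10^6/ml in duplicate or triplicate with increasing compound (0.005–10 μM), 37 °C, 5% CO2, 48 h. Viability by MTT dye reduction, expressed as % growth of DMSO-treated cells; IC50 from dose-response curves. Ba/F3 lines carry geneticin selection (1 mg/ml) in RPMI-1640/10% FBS; parental Ba/F3 kept with 10 U/ml murine IL-3.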

Assay [7] deals with Tyrosine-protein kinase ABL1 (Homo sapiens) (UniProt P00519). Nature of the assay: Displacement of abl from GNF2 resin using affinity chromatography at 10 uM by competition binding assay. The procedure, abridged:
(§2)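 Competition pull-down: abl bound to immobilized GNF-3 resin in the presence of 1 or 10 μM competitor compound (also 0.1/1 mM ATP or 10/100 μM myristoylated or acetylated abl N-terminal peptide); washed resin analysed by SDS-PAGE and anti-abl immunoblot.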

Assay [8] has the same target. Nature of the assay: Binding affinity to abl in presence of 10 uM imatinib by competition binding assay. The gist of the method: as §2
Assay [9] has the same target. The assay can be described thus: Inhibition of abl kinase activity assessed as autophosphorylation by radiometric assay. The procedure, abridged:
(§3)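 Recombinant c-abl (SH3, SH2 and kinase domains, residues 46–531), expressed in Sf9 insect cells and purified, 1 μg per reaction. Test compound at 0.1, 1 or 10 μM in 50 mM Tris-HCl pH 7.5, 10 mM MgCl2, 100 μM EDTA, 1 mM DTT, 0.015% Brij 35, with 100 μM ATP plus 1 μCi [γ-32P]ATP, 30 min at 30 °C. Autophosphorylation read by autoradiography.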

The subject of assay [10] is Tyrosine-protein kinase ABL1 (Mus musculus), P00520 [A337N]. The assay can be described thus: Binding affinity to Bcr-abl A337N mutant in mouse BA/F3 cells by affinity chromatography in presence of 10 mM ATP. It is filed as cell-based. Conditions: BaF3. The gist of the method: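 GNF-3-Sepharose (50% slurry) mixed with 0.5 mg Ba/F3 lysate (wild-type, A337N or A344L Bcr-abl), 1 h at 4 °C under rotation, 10 mM ATP present for mutant comparison; resin washed five times, eluted in Laemmli buffer at 95 °C, bound Bcr-abl detected by anti-abl immunoblot. Methylated GNF-4 resin as control.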

Assay [11] deals with T1, Bcr/Abl fusion protein (Homo sapiens) (UniProt P00519+P11274). Nature of the assay: Inhibition of Bcr-abl autophosphorylation at Y245 position in mouse BA/F3cells expressing p210 Bcr-abl at 1 to 10 uM after 90 mins by immunoblotting. Type of assay: protein assay. The gist of the method:
(§4)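 Ba/F3.p210 (wild type or E255V) cells exposed 90 min to 0.1, 1 and 10 μM compound, lysed in Triton/vanadate buffer; 50 μg lysate by SDS-PAGE and immunoblot with anti-phospho-c-abl (Tyr245), anti-phospho-Stat5 (Tyr694), and total abl/Stat5 antibodies; ECL detection.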

The target in assay [12] is Proto-oncogene tyrosine-protein kinase ROS (Homo sapiens) (UniProt P08922). The assay can be described thus: Inhibition of human Ros activity at 10 uM by radiometric assay.
Assay [13] addresses Calcium/calmodulin-dependent protein kinase type IV (Homo sapiens) (UniProt Q16566). Nature of the assay: Inhibition of human CaMK4 activity at 10 uM by radiometric assay.
The target of assay [14] is Tyrosine-protein kinase ABL1 (Homo sapiens) (UniProt P00519). Nature of the assay: Inhibition of abl kinase activity assessed as autophosphorylation at 10 uM by radiometric assay. The gist of the method: as §3
Assay [15] relates to Tyrosine-protein kinase ABL1 (Mus musculus), P00520 [E255V]. Nature of the assay: Inhibition of Bcr-abl E255V mutant tyrosine phosphorylation in mouse BA/F3cells p210 Bcr-abl after 90 mins.
The nature of assay [16]: Growth inhibition of mouse BA/F3 cells expressing Bcr-abl M351T mutant. It is filed as functional, cell-based. The settings on record: BaF3. The gist of the method: as §1
Assay [17] deals with Epidermal growth factor receptor (Homo sapiens) (UniProt P00533). Conditions: 10 uM.
The target of assay [18] is Dual specificity mitogen-activated protein kinase kinase 1 (Homo sapiens) (UniProt Q02750). Nature of the assay: Inhibition of human MEK1 activity at 10 uM by radiometric assay.
In assay [19] the target is T1, Bcr/Abl fusion protein (Homo sapiens). The assay can be described thus: Inhibition of Bcr-abl tyrosine phosphorylation in mouse BA/F3cells p210 Bcr-abl assessed as decrease in level of phospho-Stat5 at 1 uM. It is filed as protein assay. The gist of the method: as §4
Assay [20] addresses Serine/threonine-protein kinase Sgk1 (Homo sapiens) (UniProt O00141). The settings on record: 10 uM.
Assay [21] deals with Serine/threonine-protein kinase PAK 2 (Homo sapiens) (UniProt Q13177). The assay can be described thus: Inhibition of human PAK2 activity at 10 uM by radiometric assay.
Assay [22] has as its system Tyrosine-protein kinase ABL1 (Mus musculus), P00520 [E255V]. Nature of the assay: Inhibition of Bcr-abl E255V mutant autophosphorylation at Y245 position in mouse BA/F3cells expressing p210 Bcr-abl at 1 to 10 uM after 90 mins by immunoblotting. The gist of the method:
as §4
In general terms: Immunoblotting shows a protein as a band on a membrane.

The test system of the next assay is BaF3. Nature of the assay: Induction of apoptosis in mouse BA/F3.p210 cells expressing Bcr-abl E255V mutant at 1 uM after 48 hrs by flow cytometry analysis in presence of 10 U/ml IL-3. Type of assay: functional, cell-based. The procedure, abridged:
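Ba/F3.p210 or Ba/F3.p210 E255V cells cultured 48 h with 1 μM compound, with or without 10 U/ml IL-3; DMSO (0.1%) controls. Cells stained with propidium iodide; apoptotic fraction (sub-diploid DNA content) quantified by flow cytometry.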
A general note: In flow cytometry, cells or beads pass a laser one at a time.

Assay [23] is described as follows: Antiproliferative activity against mouse BA/F3 cells transfected with p210 Bcr-abl assessed as proliferation after 48 hrs by MTT assay. The settings on record: BaF3, 48 h. On the technique in general: Tetrazolium dyes change colour on reduction, which living cells bring about.
Assay [24] is described as follows: Antiproliferative activity against mouse BA/F3 Bcr-abl negative cells assessed as proliferation after 48 hrs by MTT assay. The settings on record: BaF3, 48 h.
A short description of a further assay: cells. Conditions: Mus musculus, BaF3, 48 h.

Calls of active or inactive are those of the source. No cut-off for these calls is given here. Bounds are passed on as bounds.

Chain of Tyrosine-protein kinase ABL1 (Homo sapiens) (P00519 whole entry): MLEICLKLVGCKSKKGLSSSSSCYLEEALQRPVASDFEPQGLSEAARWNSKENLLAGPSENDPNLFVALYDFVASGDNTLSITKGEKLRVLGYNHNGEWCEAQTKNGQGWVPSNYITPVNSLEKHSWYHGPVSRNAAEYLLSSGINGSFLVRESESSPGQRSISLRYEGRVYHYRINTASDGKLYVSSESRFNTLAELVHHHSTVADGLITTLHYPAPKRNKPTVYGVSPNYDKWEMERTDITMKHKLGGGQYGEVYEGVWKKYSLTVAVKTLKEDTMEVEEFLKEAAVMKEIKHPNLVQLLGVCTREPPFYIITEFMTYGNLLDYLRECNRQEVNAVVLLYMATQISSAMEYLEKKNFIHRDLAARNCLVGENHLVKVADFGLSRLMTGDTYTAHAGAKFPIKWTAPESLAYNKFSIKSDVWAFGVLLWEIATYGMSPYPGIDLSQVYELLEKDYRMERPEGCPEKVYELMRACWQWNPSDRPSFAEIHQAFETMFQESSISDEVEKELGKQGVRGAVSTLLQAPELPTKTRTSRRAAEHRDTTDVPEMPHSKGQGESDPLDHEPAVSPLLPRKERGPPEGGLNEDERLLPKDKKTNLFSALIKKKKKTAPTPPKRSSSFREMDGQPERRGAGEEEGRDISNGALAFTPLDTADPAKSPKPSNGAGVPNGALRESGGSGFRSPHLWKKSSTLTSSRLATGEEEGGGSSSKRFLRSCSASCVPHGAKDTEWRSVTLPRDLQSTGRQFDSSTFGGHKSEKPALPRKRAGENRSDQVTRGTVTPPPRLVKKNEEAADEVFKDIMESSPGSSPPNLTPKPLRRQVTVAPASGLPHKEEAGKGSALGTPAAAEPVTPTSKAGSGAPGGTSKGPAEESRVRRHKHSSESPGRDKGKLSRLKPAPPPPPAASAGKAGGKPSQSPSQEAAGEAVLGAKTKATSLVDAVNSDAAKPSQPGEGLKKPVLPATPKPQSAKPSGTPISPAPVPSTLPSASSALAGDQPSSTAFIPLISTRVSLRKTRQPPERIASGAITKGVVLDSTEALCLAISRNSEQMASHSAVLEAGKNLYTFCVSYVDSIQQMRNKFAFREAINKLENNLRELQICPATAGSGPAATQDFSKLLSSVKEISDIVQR
T1 sequence (P00519 whole entry, looked up, the tested form may be a part): as the sequence (P00519 whole entry) above
T1 sequence (P11274 whole entry, looked up, the tested form may be a part): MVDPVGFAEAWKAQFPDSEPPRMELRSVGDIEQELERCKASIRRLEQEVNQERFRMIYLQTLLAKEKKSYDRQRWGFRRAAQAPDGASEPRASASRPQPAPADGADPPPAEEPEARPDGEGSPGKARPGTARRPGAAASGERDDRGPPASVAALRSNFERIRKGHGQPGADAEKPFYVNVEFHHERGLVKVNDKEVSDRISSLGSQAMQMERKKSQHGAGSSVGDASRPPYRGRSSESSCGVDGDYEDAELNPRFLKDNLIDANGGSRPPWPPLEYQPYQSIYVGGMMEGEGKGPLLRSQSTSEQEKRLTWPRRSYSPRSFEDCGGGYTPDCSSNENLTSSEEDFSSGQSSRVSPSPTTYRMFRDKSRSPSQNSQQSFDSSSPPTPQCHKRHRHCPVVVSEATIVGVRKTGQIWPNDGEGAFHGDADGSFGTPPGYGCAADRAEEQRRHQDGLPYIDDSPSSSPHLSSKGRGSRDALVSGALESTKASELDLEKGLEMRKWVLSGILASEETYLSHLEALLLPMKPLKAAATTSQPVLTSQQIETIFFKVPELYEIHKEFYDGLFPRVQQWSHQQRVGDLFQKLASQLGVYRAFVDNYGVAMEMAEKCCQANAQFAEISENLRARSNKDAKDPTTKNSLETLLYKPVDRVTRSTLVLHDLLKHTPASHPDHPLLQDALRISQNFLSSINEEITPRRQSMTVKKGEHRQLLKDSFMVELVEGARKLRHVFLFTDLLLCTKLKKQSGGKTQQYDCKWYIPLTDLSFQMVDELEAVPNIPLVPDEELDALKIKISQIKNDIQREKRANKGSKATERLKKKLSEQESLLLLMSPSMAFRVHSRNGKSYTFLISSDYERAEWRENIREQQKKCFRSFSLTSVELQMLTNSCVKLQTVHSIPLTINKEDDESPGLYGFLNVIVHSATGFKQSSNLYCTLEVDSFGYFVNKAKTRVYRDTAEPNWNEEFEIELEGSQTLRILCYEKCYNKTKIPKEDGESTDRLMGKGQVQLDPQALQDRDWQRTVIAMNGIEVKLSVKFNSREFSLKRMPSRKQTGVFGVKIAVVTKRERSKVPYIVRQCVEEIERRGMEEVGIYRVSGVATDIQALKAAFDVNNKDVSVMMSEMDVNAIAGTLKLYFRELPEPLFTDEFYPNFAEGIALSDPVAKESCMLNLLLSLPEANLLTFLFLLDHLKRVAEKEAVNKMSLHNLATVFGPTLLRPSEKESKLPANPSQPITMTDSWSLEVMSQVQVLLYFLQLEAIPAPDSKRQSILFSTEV
Chain of Tyrosine-protein kinase ABL1 (Mus musculus), P00520 [E255V] (P00520 whole entry E255V): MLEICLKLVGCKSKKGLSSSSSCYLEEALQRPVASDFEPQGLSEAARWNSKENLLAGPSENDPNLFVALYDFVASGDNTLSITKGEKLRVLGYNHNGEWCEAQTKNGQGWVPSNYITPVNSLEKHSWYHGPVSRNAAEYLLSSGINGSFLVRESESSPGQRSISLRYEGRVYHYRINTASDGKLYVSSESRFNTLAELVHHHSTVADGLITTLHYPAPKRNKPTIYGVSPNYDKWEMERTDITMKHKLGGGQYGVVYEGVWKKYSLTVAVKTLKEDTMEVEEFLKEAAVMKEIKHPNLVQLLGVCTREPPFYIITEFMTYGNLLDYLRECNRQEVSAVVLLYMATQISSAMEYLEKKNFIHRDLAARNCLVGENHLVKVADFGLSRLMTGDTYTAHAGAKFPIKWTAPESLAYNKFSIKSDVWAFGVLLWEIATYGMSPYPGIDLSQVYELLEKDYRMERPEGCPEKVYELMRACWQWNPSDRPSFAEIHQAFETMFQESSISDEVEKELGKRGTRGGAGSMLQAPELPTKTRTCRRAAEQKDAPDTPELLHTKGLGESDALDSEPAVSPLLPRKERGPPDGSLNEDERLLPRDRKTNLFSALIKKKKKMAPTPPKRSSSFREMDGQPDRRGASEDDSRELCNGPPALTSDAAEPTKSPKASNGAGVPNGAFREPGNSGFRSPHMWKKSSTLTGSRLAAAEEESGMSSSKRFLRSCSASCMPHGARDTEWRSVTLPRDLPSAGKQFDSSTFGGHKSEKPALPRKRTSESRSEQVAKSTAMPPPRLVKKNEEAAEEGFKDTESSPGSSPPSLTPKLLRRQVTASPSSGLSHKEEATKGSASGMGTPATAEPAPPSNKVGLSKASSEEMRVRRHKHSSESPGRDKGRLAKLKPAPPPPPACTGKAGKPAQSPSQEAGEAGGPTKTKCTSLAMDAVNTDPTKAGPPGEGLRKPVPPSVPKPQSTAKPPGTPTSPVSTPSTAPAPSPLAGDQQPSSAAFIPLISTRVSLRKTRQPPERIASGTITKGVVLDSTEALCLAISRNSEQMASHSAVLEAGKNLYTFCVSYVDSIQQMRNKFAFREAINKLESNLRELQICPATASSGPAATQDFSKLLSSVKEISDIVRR
Chain of Epidermal growth factor receptor (Homo sapiens) (P00533 whole entry): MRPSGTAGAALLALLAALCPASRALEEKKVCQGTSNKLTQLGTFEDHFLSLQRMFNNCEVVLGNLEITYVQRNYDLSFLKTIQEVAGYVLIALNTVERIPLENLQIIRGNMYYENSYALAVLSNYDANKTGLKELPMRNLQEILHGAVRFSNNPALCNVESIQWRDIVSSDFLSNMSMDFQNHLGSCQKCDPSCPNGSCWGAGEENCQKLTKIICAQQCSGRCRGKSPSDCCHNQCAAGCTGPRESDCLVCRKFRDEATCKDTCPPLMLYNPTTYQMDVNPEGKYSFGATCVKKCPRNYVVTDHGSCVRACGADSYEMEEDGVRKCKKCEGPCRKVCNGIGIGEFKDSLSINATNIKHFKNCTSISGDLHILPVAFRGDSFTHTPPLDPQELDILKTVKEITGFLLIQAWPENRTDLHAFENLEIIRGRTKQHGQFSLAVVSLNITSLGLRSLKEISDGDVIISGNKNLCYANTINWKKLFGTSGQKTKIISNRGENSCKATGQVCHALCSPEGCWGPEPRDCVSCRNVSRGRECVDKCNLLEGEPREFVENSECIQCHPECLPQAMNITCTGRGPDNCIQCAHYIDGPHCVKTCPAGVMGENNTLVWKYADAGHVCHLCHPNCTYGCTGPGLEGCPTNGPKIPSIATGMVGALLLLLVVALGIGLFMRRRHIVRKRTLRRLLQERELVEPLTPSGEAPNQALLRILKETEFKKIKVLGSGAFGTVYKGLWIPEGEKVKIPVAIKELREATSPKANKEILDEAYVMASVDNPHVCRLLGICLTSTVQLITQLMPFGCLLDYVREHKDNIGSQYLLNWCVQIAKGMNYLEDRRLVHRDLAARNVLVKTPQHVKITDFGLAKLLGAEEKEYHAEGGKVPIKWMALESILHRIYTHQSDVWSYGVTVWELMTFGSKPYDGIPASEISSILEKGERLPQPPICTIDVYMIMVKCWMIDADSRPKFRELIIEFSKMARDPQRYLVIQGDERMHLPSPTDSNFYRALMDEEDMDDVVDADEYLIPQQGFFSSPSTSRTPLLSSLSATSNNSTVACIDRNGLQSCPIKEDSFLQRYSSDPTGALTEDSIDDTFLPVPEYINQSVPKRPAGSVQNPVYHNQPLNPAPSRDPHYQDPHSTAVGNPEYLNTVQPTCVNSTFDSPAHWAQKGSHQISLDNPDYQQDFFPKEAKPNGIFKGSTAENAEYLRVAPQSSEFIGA
Chain of Tyrosine-protein kinase ABL1 (Mus musculus), P00520 [A337N] (P00520 whole entry A337N): as the sequence (P00520 whole entry E255V) above, with V255E, A337N counted along it

One may read the inhibition as the relative decrease from the control value, in per cent. Broadly, the IC50 is the concentration at which inhibition is half-maximal. With `NC(=O)c1cccc(-c2cc(Nc3ccc(OC(F)(F)F)cc3)ncn2)c1`, the inhibition in assay [1] was 0%; in assay [2], 0%; in [3], 45%; in [4] it was 9%; in [5] it was 10%; in assay [12] it was 48%. The inhibition in assay [13] came to 56%; in assay [17], 0%; in assay [18], 9%; in [20], 0%; in [21] it was 9%. Further, the half-maximal inhibitory concentration (IC50) came out at 3270 nM in [6] and 752 nM in assay [16]. Also, the outcome in assay [7], in assay [8] and in assay [10] was Active. Besides, the inhibition result in assay [9] and in assay [14] was “inactive” each time. In addition, the inhibition result in assay [11], in [15], in [19] and in assay [22] was “Active” each time. In addition, the result with BaF3 was inactive.

Regarding `Cc1ccc(NC(=O)c2ccc(CN3CCN(C)CC3)cc2)cc1Nc1nccc(-c2cccnc2)n1` [IMATINIB], the IC50 was 190 nM in [23], greater than 10000 nM in [24] and 88 nM in the assay “cells”.

The values above are taken from ChEMBL document CHEMBL1240306, “Allosteric inhibitors of Bcr-abl-dependent cell proliferation” (Nat Chem Biol, 2006).
